pIC50: −log10 of the molar value.
Assays:
P2X purinoceptor 4 = target: T1, P2X purinoceptor 4 (Rattus norvegicus, UniProt P51577); assay: Antagonist activity against rat P2X4 receptor expressed in Xenopus laevis oocyte assessed as inhibition of ATP-induced inward current by two-electrode voltage-clamp electrophysiology
T1 sequence (P51577 whole entry): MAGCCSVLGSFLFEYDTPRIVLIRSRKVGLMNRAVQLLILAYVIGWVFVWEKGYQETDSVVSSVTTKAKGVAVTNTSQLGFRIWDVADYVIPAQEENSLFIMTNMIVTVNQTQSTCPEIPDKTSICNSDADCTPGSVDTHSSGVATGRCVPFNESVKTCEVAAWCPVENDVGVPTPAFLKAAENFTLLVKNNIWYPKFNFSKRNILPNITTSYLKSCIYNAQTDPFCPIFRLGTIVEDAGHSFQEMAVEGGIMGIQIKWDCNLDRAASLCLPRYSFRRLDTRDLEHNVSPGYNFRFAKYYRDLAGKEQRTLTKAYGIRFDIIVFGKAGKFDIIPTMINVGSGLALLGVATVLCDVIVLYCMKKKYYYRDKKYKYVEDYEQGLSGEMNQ

P2X purinoceptor 2 = target: T2, P2X purinoceptor 2 (Rattus norvegicus, UniProt P49653); assay: Antagonist activity against rat P2X2 receptor expressed in Xenopus laevis oocyte assessed as inhibition of ATP-induced inward current by two-electrode voltage-clamp electrophysiology
T2 sequence (P49653 whole entry): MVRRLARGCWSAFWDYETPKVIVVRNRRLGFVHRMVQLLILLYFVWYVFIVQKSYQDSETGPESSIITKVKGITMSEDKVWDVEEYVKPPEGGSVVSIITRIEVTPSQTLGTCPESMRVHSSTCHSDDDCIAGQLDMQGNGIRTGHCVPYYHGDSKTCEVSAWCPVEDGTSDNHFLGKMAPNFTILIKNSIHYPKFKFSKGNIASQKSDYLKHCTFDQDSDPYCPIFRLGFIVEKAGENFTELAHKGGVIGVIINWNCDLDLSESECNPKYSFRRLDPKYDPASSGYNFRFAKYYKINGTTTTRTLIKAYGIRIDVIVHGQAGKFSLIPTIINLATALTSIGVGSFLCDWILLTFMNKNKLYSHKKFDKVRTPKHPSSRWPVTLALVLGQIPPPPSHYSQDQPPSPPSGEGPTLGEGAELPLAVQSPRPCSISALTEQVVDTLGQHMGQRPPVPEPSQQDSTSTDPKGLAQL

[1] = target: P2Y purinoceptor 6 (Rattus norvegicus) (UniProt Q63371); assay: Antagonist activity against rat P2Y6 receptor expressed in 1321N1 astrocytoma cells by calcium mobilization assay
P2Y purinoceptor 4 = P2Y purinoceptor 4 (Homo sapiens, UniProt P51582); assay: Antagonist activity against human P2Y4 receptor expressed in 1321N1 astrocytoma cells by calcium mobilization assay; assay type: functional, cell-based
Outline: (§1)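 Astrocytoma cell lines stably transfected with human P2Y2, human P2Y4 or rat P2Y6 receptor. Inhibition of receptor-mediated intracellular calcium mobilization was measured.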

P2Y purinoceptor 2 = P2Y purinoceptor 2 (Homo sapiens, UniProt P41231); assay: Antagonist activity against human P2Y2 receptor expressed in 1321N1 astrocytoma cells by calcium mobilization assay; assay type: functional, cell-based
Outline: as §1

[2] = target: T3, P2X purinoceptor 2 (Rattus norvegicus) (UniProt P49653); assay: Antagonist activity against rat P2X2 receptor expressed in Xenopus laevis oocyte assessed as potentiation of ATP-induced inward current at 100 nM by two-electrode voltage-clamp electrophysiology
T3 sequence (whole entry): T2 sequence (P49653 whole entry)

Sequence of P2Y purinoceptor 4 (P51582 whole entry): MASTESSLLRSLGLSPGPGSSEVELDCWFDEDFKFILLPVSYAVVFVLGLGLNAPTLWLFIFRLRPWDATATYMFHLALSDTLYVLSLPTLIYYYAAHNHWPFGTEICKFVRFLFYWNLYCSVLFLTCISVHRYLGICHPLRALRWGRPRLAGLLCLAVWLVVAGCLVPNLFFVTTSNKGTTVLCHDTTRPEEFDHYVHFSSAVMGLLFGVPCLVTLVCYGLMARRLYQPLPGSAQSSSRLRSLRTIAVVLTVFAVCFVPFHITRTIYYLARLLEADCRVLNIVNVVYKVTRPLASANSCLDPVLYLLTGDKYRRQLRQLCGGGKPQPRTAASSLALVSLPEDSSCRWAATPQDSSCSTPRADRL
Sequence of P2Y purinoceptor 2 (P41231 whole entry): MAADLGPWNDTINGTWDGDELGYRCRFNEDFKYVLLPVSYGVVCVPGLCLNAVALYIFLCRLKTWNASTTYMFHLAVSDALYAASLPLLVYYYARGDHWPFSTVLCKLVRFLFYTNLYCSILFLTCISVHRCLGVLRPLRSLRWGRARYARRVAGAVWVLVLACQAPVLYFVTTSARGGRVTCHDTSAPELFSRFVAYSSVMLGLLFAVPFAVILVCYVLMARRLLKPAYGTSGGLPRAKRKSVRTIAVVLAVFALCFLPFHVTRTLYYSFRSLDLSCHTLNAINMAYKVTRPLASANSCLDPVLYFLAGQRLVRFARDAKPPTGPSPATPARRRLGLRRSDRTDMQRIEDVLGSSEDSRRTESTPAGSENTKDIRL

| SMILES | pIC50 (P2X purinoceptor 4) | pIC50 (P2X purinoceptor 2) | pIC50 [1] | pIC50 (P2Y purinoceptor 4) | pIC50 (P2Y purinoceptor 2) | potentiation % [2] [%] |
| --- | --- | --- | --- | --- | --- | --- |
| Nc1cc(Nc2cc(S(=O)(=O)O)c(N)c3c2C(=O)c2ccccc2C3=O)cc(C(=O)O)c1 | < 5.00 | 6.00 |  |  |  |  |
| Nc1c(S(=O)(=O)O)cc(Nc2ccccc2)c2c1C(=O)c1ccccc1C2=O [ACID BLUE 25] | < 5.00 | 6.00 | 4.07 |  |  |  |
| Nc1c(S(=O)(=O)O)cc(Nc2cccc(Cl)c2)c2c1C(=O)c1ccccc1C2=O |  | 7.00 | < 5.00 | 4.66 |  |  |
| Nc1c(S(=O)(=O)O)cc(Nc2ccc(Nc3nc(O)nc(O)n3)cc2)c2c1C(=O)c1ccccc1C2=O | < 5.00 | 6.71 |  | 5.00 | 4.52 |  |
| Cc1ccc(Nc2cc(S(=O)(=O)O)c(N)c3c2C(=O)c2ccccc2C3=O)cc1 | < 5.00 | 6.00 |  |  |  |  |
| Nc1c(S(=O)(=O)O)cc(Nc2cccc(Br)c2)c2c1C(=O)c1ccccc1C2=O | < 5.00 | 6.00 |  |  |  |  |
| Nc1c(S(=O)(=O)O)cc(Nc2ccc(O)cc2)c2c1C(=O)c1ccccc1C2=O | < 5.00 | 6.23 | 5.28 | 5.65 |  |  |
| Cc1cccc(Nc2cc(S(=O)(=O)O)c(N)c3c2C(=O)c2ccccc2C3=O)c1C | < 5.00 | 6.00 |  |  |  |  |
| COc1cc(Nc2cc(S(=O)(=O)O)c(N)c3c2C(=O)c2ccccc2C3=O)cc(OC)c1 |  | < 6.00 |  |  |  |  |
| Nc1c(S(=O)(=O)O)cc(Nc2cccc([N+](=O)[O-])c2)c2c1C(=O)c1ccccc1C2=O |  | < 6.00 |  |  |  |  |
| Cc1cccc(Nc2cc(C)c(N)c3c2C(=O)c2ccccc2C3=O)c1 | < 5.00 | < 5.00 |  |  |  |  |
| Nc1c(S(=O)(=O)O)cc(Nc2cc(F)cc(F)c2)c2c1C(=O)c1ccccc1C2=O |  | < 6.00 |  |  |  |  |
| Cc1cc(C)c(Nc2cc(S(=O)(=O)O)c(N)c3c2C(=O)c2ccccc2C3=O)c(C)c1 [ACID BLUE 129] | < 5.00 | 6.00 |  |  |  |  |
| Nc1c(S(=O)(=O)O)cc(Nc2cccc(Nc3nc(Cl)nc(Cl)n3)c2)c2c1C(=O)c1ccccc1C2=O |  | 7.07 | < 5.00 | 5.00 | 4.61 |  |
| Nc1c(S(=O)(=O)O)cc(Nc2ccccc2C(=O)O)c2c1C(=O)c1ccccc1C2=O | < 5.00 | 6.00 |  |  |  |  |
| Nc1ccc(Nc2cc(S(=O)(=O)O)c(N)c3c2C(=O)c2ccccc2C3=O)cc1S(=O)(=O)O | < 5.00 | 6.00 |  |  |  |  |
| Nc1c(S(=O)(=O)O)cc(Nc2cc(Nc3nc(Cl)nc(Cl)n3)cc(C(=O)O)c2)c2c1C(=O)c1ccccc1C2=O | < 5.00 | 6.53 | 5.59 | 5.84 | 5.49 |  |
| COc1nc(Cl)nc(Nc2ccc(Nc3cc(S(=O)(=O)O)c(N)c4c3C(=O)c3ccccc3C4=O)cc2S(=O)(=O)O)n1 | < 5.00 | 6.24 | < 5.00 | < 5.00 | 4.62 |  |
| Nc1c(S(=O)(=O)O)cc(Nc2ccc(Nc3ncccn3)c(S(=O)(=O)O)c2)c2c1C(=O)c1ccccc1C2=O | < 5.00 | 6.00 |  |  |  |  |

| SMILES | pIC50 (P2X purinoceptor 4) | pIC50 (P2X purinoceptor 2) | pIC50 [1] | pIC50 (P2Y purinoceptor 4) | pIC50 (P2Y purinoceptor 2) | potentiation % [2] [%] |
| --- | --- | --- | --- | --- | --- | --- |
| CCOc1ccccc1Nc1cc(S(=O)(=O)O)c(N)c2c1C(=O)c1ccccc1C2=O | < 5.00 | 6.00 |  |  |  |  |
| Nc1c(S(=O)(=O)O)cc(Nc2ccc(Cl)cc2C(=O)O)c2c1C(=O)c1ccccc1C2=O | < 5.00 | 6.00 |  |  |  |  |
| Nc1c(S(=O)(=O)O)cc(Nc2ccc(S(=O)(=O)O)c(Nc3nc(O)nc(O)n3)c2)c2c1C(=O)c1ccccc1C2=O |  | 6.52 |  |  |  |  |
| CCOP(=O)(Cc1ccc(Nc2cc(S(=O)(=O)O)c(N)c3c2C(=O)c2ccccc2C3=O)cc1)OCC | < 5.00 | 6.00 |  |  |  |  |
| Nc1c(S(=O)(=O)O)cc(Nc2ccc(Oc3ccccc3)cc2)c2c1C(=O)c1ccccc1C2=O | < 5.00 | 6.00 |  |  |  |  |
| Nc1c(S(=O)(=O)O)cc(Nc2ccc(O)c(C(=O)O)c2)c2c1C(=O)c1ccccc1C2=O | < 5.00 | 6.00 |  |  |  |  |
| Cc1cc(Nc2ccccc2)c2c(c1N)C(=O)c1ccccc1C2=O | < 5.00 | < 5.00 |  |  |  |  |
| Nc1c(S(=O)(=O)O)cc(Nc2ccc(CC(=O)O)cc2)c2c1C(=O)c1ccccc1C2=O | < 5.00 | 6.00 |  |  |  |  |
| Cc1cc(C)c(Nc2cc(S(=O)(=O)O)c(N)c3c2C(=O)c2ccccc2C3=O)c(C)c1N | < 5.00 | 6.00 |  |  |  |  |
| Cc1ccccc1Nc1cc(S(=O)(=O)O)c(N)c2c1C(=O)c1ccccc1C2=O | < 5.00 | 6.00 |  |  |  |  |
| Nc1c(S(=O)(=O)O)cc(NC2CCCCC2)c2c1C(=O)c1ccccc1C2=O | < 5.00 | 6.00 |  |  |  |  |
| Nc1c(S(=O)(=O)O)cc(Nc2ccc(Nc3ncccn3)cc2)c2c1C(=O)c1ccccc1C2=O | < 5.00 | < 6.00 |  |  |  |  |
| Nc1c(S(=O)(=O)O)cc(Nc2ccc(Nc3ccccc3)c(S(=O)(=O)O)c2)c2c1C(=O)c1ccccc1C2=O |  |  |  |  |  | 110 |
| Cc1cc(C)cc(Nc2cc(S(=O)(=O)O)c(N)c3c2C(=O)c2ccccc2C3=O)c1 |  |  |  |  |  | 106 |
| Nc1c(S(=O)(=O)O)cc(Nc2ccc(Nc3nc(Cl)nc(Cl)n3)cc2)c2c1C(=O)c1ccccc1C2=O | < 5.00 | 6.93 | 5.00 | 5.00 | 4.92 |  |
| Nc1c(S(=O)(=O)O)cc(Nc2ccc(S(=O)(=O)O)cc2)c2c1C(=O)c1ccccc1C2=O | < 5.00 | 6.00 |  |  |  |  |
| Cc1c(N)cccc1Nc1cc(S(=O)(=O)O)c(N)c2c1C(=O)c1ccccc1C2=O | < 5.00 | 6.00 |  |  |  |  |
| Nc1c(S(=O)(=O)O)cc(Nc2ccc(Nc3nc(Cl)nc(Cl)n3)c(S(=O)(=O)O)c2)c2c1C(=O)c1ccccc1C2=O | < 5.00 | 5.94 |  |  |  |  |
| Nc1c(S(=O)(=O)O)cc(Nc2ccccc2S(=O)(=O)O)c2c1C(=O)c1ccccc1C2=O | < 5.00 | < 5.00 |  |  |  |  |

| SMILES | pIC50 (P2X purinoceptor 4) | pIC50 (P2X purinoceptor 2) | pIC50 [1] | pIC50 (P2Y purinoceptor 4) | pIC50 (P2Y purinoceptor 2) | potentiation % [2] [%] |
| --- | --- | --- | --- | --- | --- | --- |
| Nc1c(S(=O)(=O)O)cc(Nc2ccc(Nc3nc(Cl)nc(Nc4ccccc4S(=O)(=O)O)n3)c(S(=O)(=O)O)c2)c2c1C(=O)c1ccccc1C2=O [CIBACRON BLUE 3GA] | 4.40 | < 6.00 |  |  |  |  |
| Nc1c(S(=O)(=O)O)cc(Nc2cccc(C(=O)O)c2)c2c1C(=O)c1ccccc1C2=O | < 5.00 | 6.00 |  |  |  |  |
| Cc1ccc(Nc2cc(S(=O)(=O)O)c(N)c3c2C(=O)c2ccccc2C3=O)c(C)c1 | < 5.00 | 6.00 |  |  |  |  |
| CC(=O)Nc1ccc(Nc2cc(S(=O)(=O)O)c(N)c3c2C(=O)c2ccccc2C3=O)cc1 | < 5.00 | 6.16 |  |  |  |  |
| Nc1c(S(=O)(=O)O)cc(Nc2cc(Cl)ccc2C(=O)O)c2c1C(=O)c1ccccc1C2=O | < 5.00 | 6.00 |  |  |  |  |
| Nc1c(S(=O)(=O)O)cc(Nc2cccc(C(F)(F)F)c2)c2c1C(=O)c1ccccc1C2=O |  | < 6.00 |  |  |  |  |
| Nc1c(S(=O)(=O)O)cc(Nc2ccc(F)cc2)c2c1C(=O)c1ccccc1C2=O | < 5.00 | 6.00 |  |  |  |  |
| Nc1c(S(=O)(=O)O)cc(Nc2ccc(C(=O)O)cc2)c2c1C(=O)c1ccccc1C2=O | < 5.00 | 6.00 |  |  |  |  |
| CCc1cccc(Nc2cc(S(=O)(=O)O)c(N)c3c2C(=O)c2ccccc2C3=O)c1 |  | < 6.00 |  |  |  |  |
| Nc1ccc(Nc2cc(S(=O)(=O)O)c(N)c3c2C(=O)c2ccccc2C3=O)cc1 | < 5.00 | < 5.00 |  |  |  |  |
| Nc1c(S(=O)(=O)O)cc(Nc2cccc(F)c2)c2c1C(=O)c1ccccc1C2=O |  | < 6.00 |  |  |  |  |
| Nc1ccccc1Nc1cc(S(=O)(=O)O)c(N)c2c1C(=O)c1ccccc1C2=O | < 5.00 | 6.00 |  |  |  |  |
| Nc1cccc(Nc2cc(S(=O)(=O)O)c(N)c3c2C(=O)c2ccccc2C3=O)c1 | < 5.00 | 6.00 |  |  |  |  |
| Nc1cc(Nc2cc(S(=O)(=O)O)c(N)c3c2C(=O)c2ccccc2C3=O)ccc1S(=O)(=O)O | < 5.00 | 6.00 |  |  |  |  |
| COc1ccccc1Nc1cc(S(=O)(=O)O)c(N)c2c1C(=O)c1ccccc1C2=O | < 5.00 | 5.70 |  |  |  |  |
| Nc1c(S(=O)(=O)O)cc(Nc2ccccc2O)c2c1C(=O)c1ccccc1C2=O | < 5.00 | 6.00 |  |  |  |  |
| COc1ccc(Nc2cc(S(=O)(=O)O)c(N)c3c2C(=O)c2ccccc2C3=O)cc1 | < 5.00 | 5.76 |  |  |  |  |
| Nc1c(S(=O)(=O)O)cc(Nc2cccc3ccccc23)c2c1C(=O)c1ccccc1C2=O | < 5.00 | < 5.00 |  |  |  |  |

Source: ChEMBL document CHEMBL1671813, “Discovery of potent competitive antagonists and positive modulators of the P2X2 receptor” (J Med Chem, 2011)
